Data published in ChEMBL document CHEMBL1154539, “Identification of small molecules that inhibit GSK-3beta through virtual screening” (Bioorg Med Chem Lett, 2009).
Active and inactive are the calls of the source. No cut-off for these calls is given here.

Columns and labels:
[1] = target: T1, Protein kinase C alpha type (Homo sapiens, UniProt P17252); assay: Inhibition of PKCalpha at 100 uM
[2] = target: T2, Glycogen synthase kinase-3 beta (Homo sapiens, UniProt P49841); assay: Inhibition of GSK3-beta at 10 uM by Z'-LYTE kinase assay
Method in brief: (§1)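 Z'-LYTE fluorescence-ratio (FRET) kinase assay with GSK-3β and its peptide substrate. Relative inhibition was plotted against increasing compound concentrations and IC50 taken from the inhibition curves. […] is percent inhibition at a single 10 µM compound concentration.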
Target sequence in this assay (P49841 whole entry, looked up): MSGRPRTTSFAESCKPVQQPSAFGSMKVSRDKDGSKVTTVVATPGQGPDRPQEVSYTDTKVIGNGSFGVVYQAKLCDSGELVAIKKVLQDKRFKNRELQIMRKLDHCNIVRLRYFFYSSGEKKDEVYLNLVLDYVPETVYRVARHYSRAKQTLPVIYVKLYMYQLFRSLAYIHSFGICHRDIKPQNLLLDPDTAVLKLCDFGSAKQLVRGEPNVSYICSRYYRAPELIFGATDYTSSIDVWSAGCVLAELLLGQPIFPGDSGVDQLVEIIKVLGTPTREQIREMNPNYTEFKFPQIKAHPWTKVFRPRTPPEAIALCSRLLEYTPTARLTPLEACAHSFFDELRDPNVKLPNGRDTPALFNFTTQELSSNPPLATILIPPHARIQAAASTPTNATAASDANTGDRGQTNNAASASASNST

[3] = Inhibition of PKA at 100 uM
[4] = Inhibition of CSNK2 at 100 uM
[5] = target: Cyclin-dependent kinase 1 (Homo sapiens) (UniProt P06493); assay: Inhibition of CDK1 at 100 uM
Chain of Cyclin-dependent kinase 1 (Homo sapiens) (P06493 whole entry, looked up): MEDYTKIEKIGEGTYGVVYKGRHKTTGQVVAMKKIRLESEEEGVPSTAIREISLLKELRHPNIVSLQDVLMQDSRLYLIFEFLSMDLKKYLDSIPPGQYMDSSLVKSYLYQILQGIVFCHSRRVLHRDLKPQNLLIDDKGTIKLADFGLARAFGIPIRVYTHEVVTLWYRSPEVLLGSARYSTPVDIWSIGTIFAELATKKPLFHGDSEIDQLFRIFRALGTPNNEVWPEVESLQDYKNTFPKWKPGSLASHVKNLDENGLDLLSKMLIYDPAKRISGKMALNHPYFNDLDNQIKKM

[6] = target: T2, Glycogen synthase kinase-3 beta; assay: Inhibition of GSK3-beta by ATP competitive inhibition based assay
Method in brief: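 GSK-3β enzyme velocity was measured with substrate across various ATP levels at increasing inhibitor concentrations. Mode of inhibition was read from Lineweaver–Burk double-reciprocal plots.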
Target sequence in this assay (P49841 whole entry, looked up): as the sequence (P49841 whole entry, looked up) above

[7] = target: T1, Protein kinase C alpha type; assay: Inhibition of PKCalpha
Method in brief: (§2)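 Counter-screen kinases (PKA, CSNK2, PKC, CDK1) were run under near-identical reaction conditions per the manufacturer's instructions, each with its own suitable substrate. Values are percent inhibition at a single 100 µM compound concentration, or IC50 in µM.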

[8] = target: T2, Glycogen synthase kinase-3 beta; assay: Inhibition of GSK3-beta by Z'-LYTE kinase assay
Method in brief: as §1
Target sequence in this assay (P49841 whole entry): as the sequence (P49841 whole entry, looked up) above

[9] = target: T2, Glycogen synthase kinase-3 beta; assay: Inhibition of GSK3-beta in myoblasts assessed as beta-casein accumulation at 2 uM after 3 hrs by immunoblot; conditions: in the assay text read “beta-catenin” for “beta-casein”
Method in brief: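 C2C12 myoblasts plated at 5 × 10⁵ were exposed to compound at 2 µM for 3 h. Cells were lysed for total protein, run on SDS–PAGE and immunoblotted with anti-β-catenin antibody.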
Target sequence in this assay (P49841 whole entry, looked up): as above

[10] = Inhibition of PKA
Method in brief: as §2

Row | Compound | inhibition [1] | inhibition [2] | inhibition [3] | inhibition [4] | inhibition [5] | Activity [6] | IC50 [7] | IC50 [8] | Activity [9] | IC50 [10]
1 | O=c1sn(CCc2ccccc2)c(=O)n1Cc1ccc(F)cc1 | 51% | 80% | 20% | 31% | 20% |  | 38.7 µM | 1.86 µM |  | 
2 | CCOC(=O)Cn1sc(=O)n(-c2ccc(C(=O)OCC)cc2)c1=O | 78% | 75% | 81% | 36% | 12% |  | 48.3 µM | 1.01 µM |  | 6.9 µM
3 | CCn1sc(=O)n(Cc2ccccc2)c1=O | 88% | 65% | 30% | 30% | 15% |  | 13.8 µM | 7.15 µM |  | 

Stronger by IC50 [7], values ahead:

Row | inhibition [1] | inhibition [2] | inhibition [3] | inhibition [4] | inhibition [5] | Activity [6] | IC50 [7] | IC50 [8] | Activity [9] | IC50 [10] | Compound
4 | 89% | 84% | 87% | 21% | 18% | Active | 5.3 µM | 0.467 µM | Active | 2.2 µM | CCOC(=O)Cn1sc(=O)n(-c2cccc(C(=O)OCC)c2)c1=O
5 | 84% | 74% | 35% | 17% | 0% | Active | 5.8 µM | 0.548 µM |  |  | O=c1sn(-c2ccccc2)c(=O)n1CCCl
6 | 93% | 65% | 75% | 21% | 15% |  | 4.1 µM | 0.539 µM |  | 17 µM | CCOC(=O)Cn1sc(=O)n(CC(=O)N2CCCCC2)c1=O
